Reference: ChEMBL document CHEMBL1144717, “1-(2-Carboxyindol-5-yloxy)propan-2-ones as inhibitors of human cytosolic phospholipase A2alpha: synthesis, biological activity, metabolic stability, and solubility” (Bioorg Med Chem, 2008)
Converted amounts (≈) assume the structure as drawn. The source made the active and inactive calls. The calls are words filed in the database; no cut-off is given here.

Tests used:
[1] = molecular target: T1, Cytosolic phospholipase A2 (Homo sapiens, UniProt P47712); assay: Inhibition of human platelet cPLA2-alpha activity
T1 sequence (P47712 whole entry): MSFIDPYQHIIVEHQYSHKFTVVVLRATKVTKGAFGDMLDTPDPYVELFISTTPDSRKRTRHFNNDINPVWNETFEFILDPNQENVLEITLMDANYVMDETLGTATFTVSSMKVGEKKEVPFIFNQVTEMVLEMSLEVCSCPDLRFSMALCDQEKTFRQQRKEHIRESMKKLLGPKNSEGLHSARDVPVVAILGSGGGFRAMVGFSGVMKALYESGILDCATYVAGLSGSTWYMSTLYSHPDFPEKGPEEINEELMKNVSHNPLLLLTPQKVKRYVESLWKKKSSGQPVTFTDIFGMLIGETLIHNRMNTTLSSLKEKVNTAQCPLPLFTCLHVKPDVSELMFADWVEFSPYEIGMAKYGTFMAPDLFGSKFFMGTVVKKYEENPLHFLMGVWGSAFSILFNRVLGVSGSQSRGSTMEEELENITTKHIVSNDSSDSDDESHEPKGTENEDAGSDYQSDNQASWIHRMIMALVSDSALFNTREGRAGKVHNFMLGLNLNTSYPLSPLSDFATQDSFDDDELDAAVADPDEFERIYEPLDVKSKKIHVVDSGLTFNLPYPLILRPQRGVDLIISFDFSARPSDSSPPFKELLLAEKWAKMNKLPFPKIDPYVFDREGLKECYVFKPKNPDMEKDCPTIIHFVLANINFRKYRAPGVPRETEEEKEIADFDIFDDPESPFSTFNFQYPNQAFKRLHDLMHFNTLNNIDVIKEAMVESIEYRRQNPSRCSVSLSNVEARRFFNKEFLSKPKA
How it was run: (§1)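 cPLA₂α isolated from human platelets. Incubated 60 min. Arachidonic acid released, with and without compound, measured by RP-HPLC with UV 200 nm after SPE cleanup, using an internal standard. Values are means of at least two independent determinations.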

[2] = Metabolic stability in rat liver microsomes at 20 uM after 30 mins in presence of NADPH by reverse phased HPLC relative to control; format: ADME, Microsome; conditions: read-out: Stability
How it was run: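 Rat liver microsomes at 5.7 mg protein/mL in PBS (0.1 M, pH 7.4); compound final 20 µM from DMSO. Preincubated 5 min at 37 °C, then started with NADPH (12 mM) and MgCl₂ (5 mM) solution. Stopped after 30 min with acetonitrile. Parent ketone peak measured by RP-HPLC at 240 nm and compared with an NADPH-free incubation. Mean of at least two independent determinations.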

[3] = Solubility in sodium phosphate buffer at pH 7.4; format: physicochemical
How it was run: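 Supernatant diluted with acetonitrile and phosphoric acid, then quantified by RP-HPLC at 240 nm against a calibration curve. Mean ± SD, n = 3 (n = 2 for values <1 µg/mL).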

[4] = molecular target: T2, Cytosolic phospholipase A2 (Homo sapiens) (UniProt P47712); assay: Inhibition of human platelet cPLA2-alpha activity at 10 uM; how it was run: as §1
T2 sequence (whole entry): T1 sequence (P47712 whole entry)

[5] = molecular target: T1, Cytosolic phospholipase A2; assay: Inhibition of cPLA2-alpha in TPA-stimulated intact human platelets assessed as liberation of arachidonic acid after 60 mins
How it was run: (§2)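 Human platelets from buffy coat, washed in PBS/EDTA and resuspended in PBS (0.1 M, pH 7.4) at about 10⁸ cells/mL. Preincubated 5 min at 37 °C with ETYA (final 10 µM) and compound in DMSO, then CaCl₂ added for a further 5 min. Stimulated with TPA (final 2 µM) for 60 min at 37 °C. Released arachidonic acid quantified by SPE then RP-HPLC, UV 200 nm, against an internal standard.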

[6] = molecular target: T2, Cytosolic phospholipase A2 (Homo sapiens); assay: Inhibition of cPLA2-alpha in TPA-stimulated intact human platelets assessed as liberation of arachidonic acid at 10 um after 60 mins; how it was run: as §2

Row | IC50 [1] [µM] | remaining at 0.5 h, 20 µM [2] [%] | solubility [3] [µg/mL] | inhibition [4] [%] | IC50 [5] [µM] | Activity [6] | Activity [4] | SMILES
1 | 3.3 | < 5 | 8.4 (≈ 19.2 µM) |  |  |  |  | CCCCCCCCc1ccc(OCC(=O)COc2ccc3[nH]c(C(=O)O)cc3c2)cc1
2 | > 10 | 9 | 46 (≈ 90.4 µM) | 32 |  |  |  | CCCCCCCCc1ccc(OCC(=O)COc2ccc3c(c2)cc(C(=O)O)n3CCN(C)C)cc1
3 | 10 | < 5 | < 1 |  |  |  |  | CCCCCCCCc1ccc(OCC(=O)COc2ccc3c(c2)cc(C(=O)O)n3Cc2ccccc2)cc1
4 | 1.5 | 15 | 13 (≈ 22.7 µM) |  |  |  |  | CCCCCCCCc1ccc(OCC(=O)COc2ccc3c(c2)cc(C(=O)O)n3Cc2ccc(C(=O)O)cc2)cc1
5 | 2.1 | < 5 | < 1 |  |  |  |  | CCCCCCCCc1ccc(OCC(=O)COc2ccc3c(c2)cc(C(=O)O)n3CCC)cc1
6 | 0.3 | 18 | 8.1 (≈ 16.3 µM) |  | 1.3 |  |  | CCCCCCCCc1ccc(OCC(=O)COc2ccc3c(c2)cc(C(=O)O)n3CC(=O)O)cc1
7 | 1.2 | < 5 | < 1 |  | 0.6 |  |  | CCCCCCCCc1ccc(OCC(=O)COc2ccc3c(c2)cc(C(=O)O)n3C)cc1
8 |  |  |  |  |  | inactive | inactive | CCCCCCCCc1ccc(OCC(O)COc2ccc3c(c2)cc(C(=O)O)n3CC(=O)O)cc1 (stereo not given)
9 | 0.4 | < 5 | 30 (≈ 57.3 µM) |  | 0.3 |  |  | CCCCCCCCc1ccc(OCC(=O)COc2ccc3c(c2)cc(C(=O)O)n3CCCC(=O)O)cc1
10 | 0.6 | < 5 | 17 (≈ 30.8 µM) |  | 0.5 |  |  | CCCCCCCCc1ccc(OCC(=O)COc2ccc3c(c2)cc(C(=O)O)n3CCCCCC(=O)O)cc1
11 |  |  |  |  |  | inactive | inactive | CCCCCCCCc1ccc(OCC(O)COc2ccc3c(c2)cc(C(=O)O)n3C)cc1 (stereo not given)
12 | > 10 | < 5 | < 1 | 42 |  |  |  | CCCCCCCCc1ccc(OCC(=O)COc2ccc3c(c2)cc(C(=O)O)n3CCCCCC)cc1
